RORa activator: RORA (human) activation; 65,000 tested, 1.5% active; P35398; CHO-K1 Gal4-RORA LBD luciferase reporter, luminescence; percent increase over mock-subtracted basal signal; activation, % at 10 µM;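 active means activation above the mean of all tested compounds plus 3 SD, cut at about 49% in these data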;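 further: 0% = DMSO-treated RORA cells and 100% = added signal equal to DMSO minus mock-transfected cells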
MMP13 inh: MMP13 (human) collagenase inhibition; MMP-13 fTHP FRET cleavage, Mca fluorescence; 65,000 tested, 0.07% active; inhibition, % at 4 µM; P45452;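 active means inhibition above the mean of compound-free control plate wells plus 3 SD, cut at about 14% in these data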;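 further: 0% = DMSO wells and 100% = wells with reference MMP-13 inhibitor after basal subtraction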
SF-1 act: activators of human nuclear receptor SF-1; 65,000 tested, 1.9% active; Q13285; activation, % at 10 µM; CHO-K1 Gal4-SF-1 LBD luciferase reporter; % increase over DMSO SF-1-specific signal;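 active means activation above the mean activation of all tested compounds plus 3 SD, cut at about 50% in these data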
Target sequence (Q13285 whole entry, looked up, the tested form may be a part): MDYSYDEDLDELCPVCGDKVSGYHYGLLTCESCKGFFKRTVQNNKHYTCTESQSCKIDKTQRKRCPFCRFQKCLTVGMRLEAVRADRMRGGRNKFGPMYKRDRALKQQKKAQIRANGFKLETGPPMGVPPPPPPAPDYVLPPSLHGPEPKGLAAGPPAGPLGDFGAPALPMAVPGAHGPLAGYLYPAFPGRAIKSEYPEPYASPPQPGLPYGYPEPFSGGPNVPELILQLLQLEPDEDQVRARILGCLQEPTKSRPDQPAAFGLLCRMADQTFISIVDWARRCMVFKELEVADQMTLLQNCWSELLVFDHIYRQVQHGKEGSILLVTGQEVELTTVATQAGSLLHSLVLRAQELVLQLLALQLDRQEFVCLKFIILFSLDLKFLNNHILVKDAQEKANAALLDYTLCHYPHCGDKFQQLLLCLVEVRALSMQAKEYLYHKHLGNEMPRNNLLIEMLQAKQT
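material = CHO-K1 cells with Gal4–hSF-1 LBD chimera plus Gal4-driven luciferase | compound = 10 µM single point, 1% DMSO | incubation = 20 h compound exposure at 37 °C after 1 h cell settling | measured by = SteadyLite luciferase luminescence | evaluation = percent activation relative to DMSO median and mock-transfected background | control set = DMSO negative control and −SF1 background wells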
TNAP act DEA: activators of human TNAP at intermediate phosphate acceptor; purified TNAP, CDP-star luminescence, 100 mM DEA, 30 min; hits give high values; scale: 0 levamisole-inhibited, 1 vehicle-only enzyme; 64,000 tested, under 10 active; P05186; activation factor at 20 µM;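 active means activation factor of at least 2 at 20 µM, relative to controls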
MT1-MMP txn act: MT1-MMP promoter transcription activation. 86,000 tested, 0.16% active. activation factor at 10 µM. HT1080 MT1-MMP promoter luciferase reporter, luminescence, overnight; hits give high values;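 active means activation factor of at least 2 for MT1-MMP transcription at 10 µM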
* marks the source's active call; other numbers are inactive results; i = inactive; / = no result given. The list is not random: actives were taken first. Their share in the collection is about 2.1%.

SMILES	RORa activator	MMP13 inh	SF-1 act	TNAP act DEA	MT1-MMP txn act
CCc1ccc(OCC(=O)N2CCN=C2c2ccccc2)cc1	/	/	/	/	1
CCCCn1cnc2c([nH]c3cc(OC)ccc32)c1=O	/	/	/	/	1.5
CCCCNc1ncnc2c1cnn2-c1ccccc1	63*	-1	40	0.9	0.7
CCC1=C(OC(=O)N(CC)CC)N2C(=O)OC(=NCC3CC3)[C@]2(Cc2ccccc2)[C@H]2C1=CC[C@H]1C(=O)NC(=O)[C@H]12	/	/	/	/	1.1
COc1ccc(CC(=O)NCCN2CCCC2)cc1	/	/	/	/	2.4*
CCCCN1CCc2c([nH]c3ccc(C)cc23)C1=O	51*	-7	51*	0.9	0.9
N/C(=N\O)c1ccc(NC(=O)c2cccs2)cc1	36	-1	52*	0.9	1.5
CC(C)c1nnc(NC(=O)c2cnccn2)s1	32	-2	51*	0.9	1.4
Cc1csc(NC(=O)c2cc3c(s2)-c2ccccc2OC3)n1	63*	-36	43	0.8	1.6
CCOc1ccc2nc(SCC(=O)c3ccc(Cl)s3)sc2c1	/	/	/	/	1.2
Cc1cc(NC(=O)NC(=O)c2cccc(OC(F)(F)C(F)F)c2)n[nH]1	52*	3	81*	1	1.6
Cc1cccc(-c2nnc(-c3ccccc3)o2)c1	46	1	60*	0.9	1.5
Cc1cccc(Cn2c(=O)n(CCCC(=O)NCc3ccco3)c(=O)c3ccccc32)c1	55*	-5	34	0.9	1.1
Cc1cc(C)cc(-c2nc(-c3ccncc3)no2)c1	42	2	90*	0.9	1.3
CCOC(=O)CC(=O)CSc1nc2ccc(C)cc2cc1C#N	20	-1	72*	0.9	1.5
COC(=O)[C@@]1(Cc2ccc(OC)cc2)[C@H]2c3cc(C(=O)N4CCCC4)n(CCc4ccc(O)c(O)c4)c3C[C@H]2CN1C(=O)c1ccccc1	/	/	/	/	1.2
CCOC(=O)C(CC)(CC)/C(C)=N/NC(=O)CC#N	/	/	/	/	1.2
CCCSc1nc2c(=O)[nH][nH]c(=O)c2n1Cc1ccccc1	/	/	/	/	1.1
CCN=c1scc(C)n1/N=C/c1ccsc1	69*	-2	70*	1	1.5
Cc1ccc(NC(=O)c2cc(-n3cnnc3)ccc2Cl)cc1	/	/	/	/	1.2
COc1cc2nc3c(c([Si](C)(C)C(C)(C)C)c2cc1OC)Cn1c-3cccc1=O	/	/	/	/	1.1
Cc1ccc(CN2CCN(CC3CC4C=CC3C4)CC2)cc1 (configuration not stated)	/	/	/	/	1.1
COC(=O)c1ccc(C(NC(=O)OCc2ccccc2)/C(C)=C/[C@@H](C)C(=O)NC2CCCCC2)cc1 (some centres not stated)	/	/	/	/	1.1
CCCC[C@@H]1C[C@H]1C(NC(=O)c1ccc(C(F)(F)F)cc1)c1ccc(C(=O)OC)cc1 (some centres not stated)	/	/	/	/	1.2
Nc1nc(Nc2cccc(F)c2)nc2ccccc12	47	-27	67*	0.9	1
SMILES	RORa activator	MMP13 inh	SF-1 act	TNAP act DEA	MT1-MMP txn act
COc1ccc2nc(NC(=O)CSc3nnc(-c4ccoc4C)n3C)sc2c1	107*	-2	-7	0.9	1.5
Brc1cccc(-c2n[nH]c(-c3ccccc3)n2)c1	83*	2	65*	0.8	1.6
CCOC(=O)C1=C(C)N(CCCC(=O)O)C(=O)NC1c1ccccc1OC(=O)c1cccs1 (configuration not stated)	/	/	/	/	1.1
Cc1ccc(CNC(=O)[C@@H]2C[C@H]2[C@@H](NP(=O)(c2ccccc2)c2ccccc2)c2ccccc2)o1	/	/	/	/	1.2
CCOC(=O)C1=C(C)N(CCCC(=O)N(Cc2ccc3c(c2)OCO3)C(C(=O)NC(C)(C)C)c2ccc3c(c2)OCO3)C(=O)NC1c1ccc(Br)cc1 (configuration not stated)	/	/	/	/	1.2
COCCNC(=O)C1(C)C=CCN1C(C)=O (configuration not stated)	/	/	/	/	1.1
COC(=O)Nc1ccc(OCc2ccccc2)cc1	32	2	72*	0.9	1.2
O=C(c1cc2c(s1)-c1ccccc1OC2)N1CCCC1	84*	i	48	1	1.6
CCOC(=O)c1[nH]c(C)c(C(=O)Nc2ccccc2F)c1C	110*	6	83*	0.9	1.2
NC(=O)c1oc2ccccc2c1NC(=O)c1nc2ccccc2s1	83*	5	64*	1	1.5
COc1ccc(-c2nnc3sc(-c4ccco4)nn23)cc1OC	0	6	-17	1	1.1
O=C(Nc1ccc2c(c1)OCCO2)c1ccc(Br)o1	33	4	59*	0.9	1
O=C(O)c1ccccc1C(=O)Nc1ccccc1	-8	5	-18	0.9	1
Cc1cc(N)n2ncc(-c3ccc(Cl)cc3)c2n1	/	/	/	/	1.8
Cc1ccc(N2C(=O)c3ccccc3C2Nc2cccnc2)nc1 (configuration not stated)	-3	1	12	0.9	1.1
Nc1c(C(=O)Nc2ccc3c(c2)OCCO3)nnn1CCc1ccccc1	142*	1	92*	0.8	1.1
Cc1nn(-c2ccccn2)c2c1-c1nc(N3CCOCC3)ncc1CC2	/	/	/	/	1.3
NC(=O)C(c1ccc(Cl)cc1)c1ccc(Sc2ccc(Cl)cc2)nn1 (configuration not stated)	/	/	/	/	1.1
COC(=O)c1ccc(NC(=O)Cc2ccccc2)cc1	39	-2	71*	0.9	1.2
O=C(NC1CCCCC1)c1cccc(COCC(F)(F)F)c1	/	/	/	/	1.1
Cc1ccc2[nH]c3c(c2c1)CCC3=O	-3	-96	-4	0.9	1.1
O=C(OCC(=O)N1CCCCCC1)c1cccs1	14	2	55*	0.9	1.6
COC(=O)CNC(=O)[C@@]1(C)C=C[C@@H](Cc2ccccc2)N1C(=O)OC	/	/	/	/	0
Cc1ccc(-c2nnc(CSc3nc(C(C)C)nc4sc(C)c(C)c34)o2)cc1	/	/	/	/	1.2
CC1(C)Cc2c(sc3nc(-c4cc5ccccc5o4)n(N)c(=O)c23)CO1	59*	-1	35	1	1.2
SMILES	RORa activator	MMP13 inh	SF-1 act	TNAP act DEA	MT1-MMP txn act
COc1cc(OC)cc(-c2nc3ccccc3c(=O)o2)c1	/	/	/	/	1.2
COCc1nnc(NC(=O)c2ccc(NC(=O)C(C)C)cc2)s1	16	15*	18	1	1.2
COC(=O)c1ccc(C(NC(=O)OCc2ccccc2)/C(F)=C/[C@@H](C)C(=O)NCc2nc3ccccc3s2)cc1 (some centres not stated)	/	/	/	/	1.1
Nc1ccccc1NC1=CC(=O)CC(c2ccco2)C1 (configuration not stated)	21	6	5	0.9	1.1
CCCCN(CCCC)C(=O)c1ccccc1NC(=O)CN1C(=O)c2ccccc2C1=O	/	/	/	/	1.2
O=C1C(C=NCc2ccccn2)=C(O)c2ccccc21	47	1	55*	0.9	1.7

Compound activity deposited in PubChem by several laboratories.
